# Active and inactive are the calls of the source. No cut-off for these calls is given here.
# Columns and labels:
# [1] = system: PC-12; assay: Induction of rat PC12 cell proliferation at 0.5 to 50 uM after 72 hrs by microscopic analysis; format: functional, cell-based
# Summary of the method: (§1)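 Undifferentiated PC12 cells cultured 72 h with compound at 0.5–50 µM (images at 10 µM) or with NGF 50 ng/ml, then examined under a digital microscope.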
# [2] = system: PC-12; assay: Induction of rat PC12 cell proliferation at 10 uM after 72 hrs by microscopic analysis; format: functional, cell-based; summary of the method: as §1
# [3] = system: SH-SY5Y; assay: Neuroprotective activity against t-BuOOH-induced oxidative stress in human SH-SY5Y cells assessed as inhibition ROS accumulation pre-incubated for 24 hrs before t-BuOOH challnge for 30 mins by DCFH-DA probe based fluorescence assay; format: functional, cell-based
# Summary of the method: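 SH-SY5Y cells; test agents at 1–0.01 µM, oxidative stress induced by tert-butyl hydroperoxide; intracellular ROS read by DCFH-DA fluorescence; at least three independent experiments in sextuplicate; EC50 derived.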
# [4] = system: PC-12; assay: Cytotoxicity against rat undifferentiated PC12 cells at 0.5 to 50 uM after 72 hrs by MTT assay; format: cell-based; conditions: pc-12, 72 h
# [5] = Permeability of compound at 100 ug/ml after 10 hrs by PAMPA assay; format: ADME; conditions: read-out: permeability
# [6] = system: Mus musculus; assay: Toxicity in C57BL/6 mouse assessed as histological abnormalities of liver at 2000 mg/kg, ig after 14 consecutive days by hematoxylin/eosin dye-based microscopic analysis; format: organism-based; conditions: in vivo, po, 336 h
# Summary of the method: (§2)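 Adult C57BL/6 mice, 12 weeks old, single intragastric doses of 0, 677, 1333 or 2000 mg/kg (n = 6 per dose, 3 male/3 female); behaviour and mortality observed over 14 days; liver, heart, lung and brain examined by HE staining at 2000 mg/kg.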
# [7] = system: Mus musculus; assay: Induction of cell proliferation in C57BL/6 mouse hippocampal neurons in CA2 region assessed as BrdU-incorporation at 30 mg/kg, po administered via gavage for 7 days by immunohistochemical analysis (reference value: 2.4%); format: functional
# Summary of the method: (§3)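 C57BL/6 mice, 12 weeks old, n = 6, individually housed beforehand without wheels. Compound gavaged 30 mg/kg/day for 7 days with daily IP BrdU 50 mg/kg; BrdU+ cells counted by immunohistochemistry per hippocampal volume; two-way ANOVA.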
# [8] = system: Mus musculus; assay: Induction of cell proliferation in C57BL/6 mouse hippocampal neurons in CA2 region assessed as BrdU-incorporation at 0.5 uL/hr, icv for 7 days by immunohistochemical analysis (reference value: 2.4%); format: functional
# [9] = system: Mus musculus; assay: Induction of cell proliferation in C57BL/6 mouse hippocampal neurons in CA3 region assessed as BrdU-incorporation at 30 mg/kg, po administered via gavage for 7 days by immunohistochemical analysis (reference value: 1.5%); format: functional; summary of the method: as §3
# [10] = system: Mus musculus; assay: Toxicity in C57BL/6 mouse assessed as macroscopic abnormalities of stomach at 677 to 2000 mg/kg, ig after 14 consecutive days; format: organism-based; conditions: in vivo, po
# [11] = system: Mus musculus; assay: Induction of cell proliferation in C57BL/6 mouse hippocampal neurons in DG region assessed as BrdU-incorporation at 0.5 uL/hr, icv for 7 days by immunohistochemical analysis (reference value: 7.8%); format: functional
# [12] = system: Mus musculus; assay: Induction of cell proliferation in C57BL/6 mouse hippocampal neurons in CA3 region assessed as BrdU-incorporation at 0.5 uL/hr, icv for 7 days by immunohistochemical analysis (reference value: 1.4%); format: functional
# [13] = system: Mus musculus; assay: Toxicity in C57BL/6 mouse assessed as histological abnormalities of brain at 2000 mg/kg, ig after 14 consecutive days by hematoxylin/eosin dye-based microscopic analysis; format: organism-based; conditions: in vivo, po, 336 h; summary of the method: as §2
# [14] = system: Mus musculus; assay: Induction of cell proliferation in C57BL/6 mouse hippocampal neurons in CA1 region assessed as BrdU-incorporation at 30 mg/kg, po administered via gavage for 7 days by immunohistochemical analysis (reference value: 2.3%); format: functional; summary of the method: as §3
# [15] = system: Mus musculus; assay: Toxicity in C57BL/6 mouse assessed as macroscopic abnormalities of liver at 677 to 2000 mg/kg, ig after 14 consecutive days; format: organism-based; conditions: in vivo, po
# [16] = system: Mus musculus; assay: Toxicity in C57BL/6 mouse assessed as macroscopic abnormalities of intestine at 677 to 2000 mg/kg, ig after 14 consecutive days; format: organism-based; conditions: in vivo, po
# [17] = system: Mus musculus; assay: Toxicity in C57BL/6 mouse assessed as effect on food intake at 677 to 2000 mg/kg, ig measured continuously during first 4 hrs, intermittently for following 24 hrs and occasionally thereafter for 14 consecutive days; format: organism-based; conditions: in vivo, po
# [18] = system: Mus musculus; assay: Toxicity in C57BL/6 mouse assessed as macroscopic abnormalities of heart at 677 to 2000 mg/kg, ig after 14 consecutive days; format: organism-based; conditions: in vivo, po
# [19] = system: Mus musculus; assay: Toxicity in C57BL/6 mouse assessed as macroscopic abnormalities of kidney at 677 to 2000 mg/kg, ig after 14 consecutive days; format: organism-based; conditions: in vivo, po
# [20] = system: Mus musculus; assay: Toxicity in C57BL/6 mouse assessed as effect on body weight at 677 to 2000 mg/kg, ig measured continuously during first 4 hrs, intermittently for following 24 hrs and occasionally thereafter for 14 consecutive days; format: organism-based; conditions: in vivo, po
# [21] = system: Mus musculus; assay: Induction of cell proliferation in C57BL/6 mouse hippocampal neurons in DG region assessed as BrdU-incorporation at 30 mg/kg, po administered via gavage for 7 days by immunohistochemical analysis (reference value: 2.2%); format: functional; summary of the method: as §3
# [22] = system: Mus musculus; assay: Toxicity in C57BL/6 mouse assessed as abnormal behavior at 677 to 2000 mg/kg, ig measured continuously during first 4 hrs, intermittently for following 24 hrs and occasionally thereafter for 14 consecutive days; format: organism-based; conditions: in vivo, po
# Summary of the method: (§4)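 Adult C57BL/6 mice, 12 weeks old, given single intragastric doses of 0, 677, 1333 or 2000 mg/kg (n = 6 per dose, 3 male and 3 female). Abnormal behaviour and deaths observed continuously for the first 4 h, intermittently over the next 24 h, then occasionally for 14 days to catch delayed effects.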
# [23] = Half life in Sprague-Dawley rat liver microsomes at 100 uM up to 180 mins by HPLC-UV analysis; conditions: liver microsomes
# [24] = system: Mus musculus; assay: Toxicity in C57BL/6 mouse assessed as mortality at 677 to 2000 mg/kg, ig measured continuously during first 4 hrs, intermittently for following 24 hrs and occasionally thereafter for 14 consecutive days; format: organism-based; conditions: in vivo, po; summary of the method: as §4
# [25] = system: Mus musculus; assay: Toxicity in C57BL/6 mouse assessed as histological abnormalities of lung at 2000 mg/kg, ig after 14 consecutive days by hematoxylin/eosin dye-based microscopic analysis; format: organism-based; conditions: in vivo, po, 336 h; summary of the method: as §2
# [26] = system: Mus musculus; assay: Toxicity in C57BL/6 mouse assessed as histological abnormalities of heart at 2000 mg/kg, ig after 14 consecutive days by hematoxylin/eosin dye-based microscopic analysis; format: organism-based; conditions: in vivo, po; summary of the method: as §2
# [27] = system: Mus musculus; assay: Toxicity in C57BL/6 mouse assessed as effect on water intake at 677 to 2000 mg/kg, ig measured continuously during first 4 hrs, intermittently for following 24 hrs and occasionally thereafter for 14 consecutive days; format: organism-based; conditions: in vivo, po
# [28] = Metabolic stability in Sprague-Dawley rat liver microsomes assessed as metabolic rate constant at 100 uM up to 180 mins by HPLC-UV analysis; conditions: 3 h
# [29] = system: Mus musculus; assay: Toxicity in C57BL/6 mouse assessed as macroscopic abnormalities of spleen at 677 to 2000 mg/kg, ig after 14 consecutive days; format: organism-based; conditions: in vivo, po
# [30] = system: Mus musculus; assay: Toxicity in C57BL/6 mouse assessed as macroscopic abnormalities of lung at 677 to 2000 mg/kg, ig after 14 consecutive days; format: organism-based; conditions: in vivo, po, 336 h
# [31] = system: Mus musculus; assay: Induction of cell proliferation in C57BL/6 mouse hippocampal neurons in CA1 region assessed as BrdU-incorporation at 0.5 uL/hr, icv for 7 days by immunohistochemical analysis (reference value: 3.2%); format: functional
structure (smiles),measurement,setting,value
Oc1cccc2ccc(-c3cc4ccc5c(c4[nH]3)OCO5)nc12 [listing 1 of 2 here],Activity,[1],Active
same,Activity,[2],Active
Oc1c(Cl)cc(Cl)c2ccc(-c3cc4cc5c(cc4[nH]3)OCO5)nc12,EC50,[3],330 nM
same,Activity,[4],Non-Toxic
same,"Papp at 10 h, 100 ug/ml",[5],4.9 ×10⁻⁶ cm/s
Cl.Oc1c(Cl)cc(Cl)c2ccc(-c3cc4cc(Cl)ccc4[nH]3)nc12,Activity,[6],Non-Toxic
same,Activity,[7],5.1%
same,Activity,[8],18.1%
same,Activity,[9],4.7%
same,Activity,[10],Non-Toxic
same,Activity,[11],28.5%
same,Activity,[12],20.3%
same,Activity,[13],Non-Toxic
same,Activity,[14],4.8%
same,Activity,[15],Non-Toxic
same,Activity,[16],Non-Toxic
same,Activity,[17],Non-Toxic
same,Activity,[18],Non-Toxic
same,Activity,[19],Non-Toxic
same,Activity,[20],Non-Toxic
same,Activity,[21],4.4%
same,Activity,[22],Non-Toxic
same,"half-life at 3 h, 100 µM",[23],3.26 h
same,Activity,[24],Non-Toxic
same,Activity,[25],Non-Toxic
same,Activity,[26],Non-Toxic
same,Activity,[27],Non-Toxic
same,K,[28],0.00354 min⁻¹
same,Activity,[29],Non-Toxic
same,Activity,[30],Non-Toxic
same,Activity,[31],15.3%
CN(C)CCCN1c2ccccc2Sc2ccc(Cl)cc21 [CHLORPROMAZINE],"Papp at 10 h, 100 ug/ml",[5],5.9 ×10⁻⁶ cm/s
Oc1c(Cl)cc(Cl)c2ccc(-c3cc4cc(Cl)ccc4[nH]3)nc12,EC50,[3],820 nM
same,Activity,[4],Non-Toxic
same,"Papp at 10 h, 100 ug/ml",[5],5.6 ×10⁻⁶ cm/s
Oc1c(Cl)cc(Cl)c2ccc(-c3cc4cc(F)ccc4[nH]3)nc12,Activity,[1],inactive
same,"Papp at 10 h, 100 ug/ml",[5],5.3 ×10⁻⁶ cm/s
Oc1cccc2ccc(-c3cc4ccccc4[nH]3)nc12,"Papp at 10 h, 100 ug/ml",[5],8 ×10⁻⁶ cm/s
COc1cc2cc(-c3ccc4cccc(O)c4n3)[nH]c2cc1OC,"Papp at 10 h, 100 ug/ml",[5],5.2 ×10⁻⁶ cm/s
Oc1cccc2ccc(-c3cc4ccc5c(c4[nH]3)OCO5)nc12 [listing 2 of 2 here],EC50,[3],260 nM
same,Activity,[4],Non-Toxic
same,"Papp at 10 h, 100 ug/ml",[5],5.9 ×10⁻⁶ cm/s
Oc1cccc2ccc(-c3cc4cc(Cl)ccc4[nH]3)nc12,Activity,[4],Toxic
same,"Papp at 10 h, 100 ug/ml",[5],9.8 ×10⁻⁶ cm/s
COc1cc2[nH]c(-c3ccc4cccc(O)c4n3)cc2cc1O,"Papp at 10 h, 100 ug/ml",[5],12.1 ×10⁻⁶ cm/s
Oc1c(Cl)cc(Cl)c2ccc(-c3cc4ccccc4[nH]3)nc12,Activity,[1],inactive
same,"Papp at 10 h, 100 ug/ml",[5],6.6 ×10⁻⁶ cm/s
